Species on record: Rattus norvegicus
Assay: Antinidatory effect was measured in rat relative to that of prostaglandin F2 alpha.
Assay type: functional
Method in brief: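 Mated Wistar female rats (9 weeks, 180–200 g); sperm in vaginal smear marked day 0. Analogues in 10% EtOH–0.4% Tween 80 in saline (1 mg/mL stock, diluted with saline), given sc twice daily on days 3–5 at three to eight doses, 5–20 rats per dose. Killed day 11; no implantation site = effective. ED50 by Litchfield-Wilcoxon, expressed relative to PGF2α.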

Row | Compound | Activity
1 | COC(=O)CCC/C=C\C[C@@H]1[C@@H](/C=C/[C@@H](O)c2ccccc2OC)[C@H](O)C[C@@H]1O | <2
2 | COC(=O)CCC/C=C\C[C@@H]1[C@@H](/C=C/[C@@H](O)C#Cc2ccc(Cl)cc2)[C@H](O)C[C@@H]1O | 1
3 | COC(=O)CCC/C=C\C[C@@H]1[C@@H](/C=C/[C@@H](O)CC(=O)c2ccc(Cl)cc2)[C@H](O)C[C@@H]1O | 8
4 | COC(=O)CCC/C=C\C[C@@H]1[C@@H](/C=C/[C@@H](O)C[Si](C)(C)c2ccccc2)[C@H](O)C[C@@H]1O | <1
5 | COC(=O)CCC/C=C\C[C@@H]1[C@@H](/C=C/[C@@H](O)c2cc3ccccc3o2)[C@H](O)C[C@@H]1O | 100
6 | COC(=O)CCC/C=C\C[C@@H]1[C@@H](/C=C/[C@@H](O)CC(=O)c2cccc(Cl)c2)[C@H](O)C[C@@H]1O | 10
7 | COC(=O)CCC/C=C\C[C@@H]1[C@@H](/C=C/[C@@H](O)C2C=Cc3ccccc32)[C@H](O)C[C@@H]1O (stereo partly specified) | <5
8 | COC(=O)CCC/C=C\C[C@@H]1[C@@H](/C=C/[C@@H](O)C(Oc2ccccc2)C(=O)OC)[C@H](O)C[C@@H]1O (stereo partly specified) | <4
9 | COC(=O)CCC/C=C\C[C@@H]1[C@@H](/C=C/[C@@H](O)C#Cc2cccc(Cl)c2)[C@H](O)C[C@@H]1O | 40
10 | COC(=O)CCC/C=C\C[C@@H]1[C@@H](/C=C/[C@@H](O)C2(Sc3ccccc3)CC2)[C@H](O)C[C@@H]1O | <2
11 | COC(=O)CCC/C=C\C[C@@H]1[C@@H](/C=C/[C@@H](O)CC(=O)Oc2ccccc2)[C@H](O)C[C@@H]1O | <1
12 | COC(=O)CCC/C=C\C[C@@H]1[C@@H](/C=C/[C@@H](O)C#Cc2ccccc2)[C@H](O)C[C@@H]1O | 40
13 | COC(=O)CCC/C=C\C[C@@H]1[C@@H](/C=C/[C@@H](O)c2cc3ccccc3s2)[C@H](O)C[C@@H]1O | 40
14 | COC(=O)CCC/C=C\C[C@@H]1[C@@H](/C=C/[C@@H](O)CSC2=CCCCC2)[C@H](O)C[C@@H]1O | 10
15 | COC(=O)CCC/C=C\C[C@@H]1[C@@H](/C=C/[C@@H](O)C#COc2ccccc2)[C@H](O)C[C@@H]1O | <2
16 | COC(=O)CCC/C=C\C[C@@H]1[C@@H](/C=C/[C@@H](O)CC(=O)c2ccccc2)[C@H](O)C[C@@H]1O | 40

— ChEMBL document CHEMBL1121630, “Prostaglandin analogues possessing antinidatory effects. 1. Modification of the omega chain” (1980)
